Source: ChEMBL document CHEMBL2396608, “Thiazolylaminomannosides as potent antiadhesives of type 1 piliated Escherichia coli isolated from Crohn's disease patients” (J Med Chem, 2013)
Calls of active or inactive are those of the source. The rule behind the calls is not given here.

Experiments:
[1] = system: Escherichia coli; test: Antiadhesive activity against type-1 piliated adherent-invasive Escherichia coli LF82 assessed as residual bacterial adhesion to human T84 cells overexpressing CEACAM6 at 1 uM incubated for 1 hr prior to infection measured after 3 hrs relative to control; assay type: functional
How it was run: (§1)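 T84 cells seeded at 1.5 × 10⁵ cells/well and grown 48 h at 37 °C under 5% CO₂. Washed monolayers pretreated 1 h with inhibitor at final 0.1, 1, 10 or 100 μM (α-D-mannose 100–50000 μM), then infected 3 h with LB-grown LF82 at MOI 10 with inhibitor present. Cells lysed in 1% Triton X-100; CFU counted on LB agar. Residual adhesion given as % of untreated (means SEM).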

[2] = system: Escherichia coli; test: Antiadhesive activity against type-1 piliated adherent-invasive Escherichia coli LF82 assessed as residual bacterial adhesion to human T84 cells overexpressing CEACAM6 at 10 uM incubated for 1 hr prior to infection measured after 3 hrs relative to control; assay type: functional; how it was run: as §1
[3] = molecular target: Type 1 fimbrin D-mannose specific adhesin (Escherichia coli K-12, UniProt P08191); test: Binding affinity to Escherichia coli FimH assessed as dissociation constant by ITC analysis
[4] = system: Escherichia coli; test: Antiadhesive activity against type-1 piliated adherent-invasive Escherichia coli LF82 assessed as inhibition of bacterial adhesion to human T84 cells overexpressing CEACAM6 incubated for 1 hr prior to infection measured after 3 hrs; assay type: functional, organism-based; how it was run: as §1
[5] = molecular target: Type 1 fimbrin D-mannose specific adhesin (Escherichia coli K-12) (UniProt P08191); test: Binding affinity to Escherichia coli FimH assessed as decrease in RNaseB binding after 1 hr by competitive ELISA
How it was run: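 Wells coated with RNaseB in bicarbonate buffer pH 9.6, overnight at 4 °C. Blocked with 3% BSA in PBST, 2 h at 37 °C. Inhibitors in PBST plus FimH at 0.07 μM, 1 h at room temperature. Detection used rabbit anti-FimH (1:2500, 1 h), then HRP anti-rabbit (1:5000, 1 h), then TMB for 2–5 min in the dark, stopped with 1N H₂SO₄. Absorbance read at 450 nm.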

[6] = system: Escherichia coli; test: Antiadhesive activity against type-1 piliated adherent-invasive Escherichia coli LF82 assessed as inhibition of guinea pig erythrocyte hemagglutination relative to heptylmannoside; assay type: functional
How it was run: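 LF82 grown statically overnight in LB at 37 °C and washed three times in ice-cold PBS. Twofold compound dilutions, starting at 1 mM, made in 20 mM HEPES pH 7.4, 150 mM NaCl. Added 25 μL bacteria, then 50 μL guinea pig erythrocytes at 5%. Overnight on ice before read-out.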

[7] = system: Escherichia coli; test: Antiadhesive activity against type-1 piliated adherent-invasive Escherichia coli LF82 assessed as residual bacterial adhesion to human T84 cells overexpressing CEACAM6 at 1000 uM incubated for 1 hr prior to infection measured after 3 hrs relative to control; assay type: functional; how it was run: as §1
[8] = system: Escherichia coli; test: Antiadhesive activity against type-1 piliated adherent-invasive Escherichia coli LF82 assessed as decrease in residual bacterial adhesion to colonic tissue isolated from FVB/N transgenic mouse expressing human CEACAM6 at 10 umol after 1 hr relative to control; assay type: functional
How it was run: (§2)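 Colons from 10–12-week-old FVB/N CEABAC10 mice (human CEACAM6 transgenic; anesthetized, killed by cervical dislocation) split into four loops. Each loop was injected with 100 μL holding 2 × 10⁵ LF82 with or without inhibitor at 0.01, 0.1, 1 or 10 μmol, then held 1 h at 37 °C, 5% CO₂. Loops were opened, washed four times in PBS, homogenized and plated on LB agar with ampicillin 100 μg/mL and erythromycin 20 μg/mL. CFU normalized to untreated (100%); n = 5–8 mice, means SEM.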

[9] = system: Escherichia coli; test: Antiadhesive activity against type-1 piliated adherent-invasive Escherichia coli LF82 assessed as inhibition of bacterial adhesion to colonic tissue isolated from FVB/N transgenic mouse expressing human CEACAM6 after 1 hr; assay type: functional, organism-based; how it was run: as §2
[10] = system: Escherichia coli; test: Ratio of compound activity to D-mannose activity for prevention of Escherichia coli LF82 adhesion to colonic tissue isolated from FVB/N transgenic mouse expressing human CEACAM6; assay type: functional
[11] = system: Escherichia coli; test: Antiadhesive activity against type-1 piliated adherent-invasive Escherichia coli LF82 assessed as inhibition of bacterial adhesion to human T84 cells overexpressing CEACAM6 at 0.1 to 100 uM incubated for 1 hr prior to infection measured after 3 hrs relative to heptylmannoside; assay type: functional
[12] = system: Escherichia coli; test: Antiadhesive activity against type-1 piliated adherent-invasive Escherichia coli LF82 assessed as decrease in residual bacterial adhesion to colonic tissue isolated from FVB/N transgenic mouse expressing human CEACAM6 at 0.1 umol after 1 hr relative to control; assay type: functional; how it was run: as §2
[13] = system: Escherichia coli; test: Antiadhesive activity against type-1 piliated adherent-invasive Escherichia coli LF82 assessed as residual bacterial adhesion to human T84 cells overexpressing CEACAM6 at 0.1 uM incubated for 1 hr prior to infection measured after 3 hrs relative to control; assay type: functional; how it was run: as §1

Sequence of Type 1 fimbrin D-mannose specific adhesin (Escherichia coli K-12) (P08191 whole entry): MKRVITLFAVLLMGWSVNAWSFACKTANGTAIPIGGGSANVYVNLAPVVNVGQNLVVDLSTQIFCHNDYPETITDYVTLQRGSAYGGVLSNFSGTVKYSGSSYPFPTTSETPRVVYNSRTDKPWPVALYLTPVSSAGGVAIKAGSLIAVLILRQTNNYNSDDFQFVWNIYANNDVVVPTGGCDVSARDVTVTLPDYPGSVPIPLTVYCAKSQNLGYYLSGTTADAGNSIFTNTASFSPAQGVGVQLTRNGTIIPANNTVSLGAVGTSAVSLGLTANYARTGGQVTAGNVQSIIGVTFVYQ
Sequence of Type 1 fimbrin D-mannose specific adhesin (P08191 whole entry): as above

SMILES | Activity [5] | fold change (FC) [6] | other results
CCCCCCCO[C@H]1O[C@H](CO)[C@@H](O)[C@H](O)[C@@H]1O | – | – | Activity [1]: inactive; Activity [2]: 52.4%; Kd [3]: 7 nM; inhibition [4]: Dose-dependent effect
CC(=O)c1cnc(N[C@H]2O[C@H](CO)[C@@H](O)[C@H](O)[C@@H]2O)s1 | Dose-dependent effect | 1.4 | inhibition [4]: Dose-dependent effect
CC(C)(C)C(=O)c1cnc(N[C@H]2O[C@H](CO)[C@@H](O)[C@H](O)[C@@H]2O)s1 | Dose-dependent effect | 0.9 | –
O=C(c1cnc(N[C@H]2O[C@H](CO)[C@@H](O)[C@H](O)[C@@H]2O)s1)C12CC3CC(CC(C3)C1)C2 | Dose-dependent effect | 0.3 | –
OC[C@H]1O[C@H](O)[C@@H](O)[C@@H](O)[C@@H]1O | – | – | Activity [7]: 51.6%; inhibition [4]: Dose-dependent effect; Activity [8]: 41%; inhibition [9]: Dose-dependent effect
Cc1nc(-c2cnccn2)sc1C(=O)c1cnc(N[C@H]2O[C@H](CO)[C@@H](O)[C@H](O)[C@@H]2O)s1 | Dose-dependent effect | 0.2 | Ratio [10]: 10; Activity [1]: 14%; fold change (FC) [11]: 0.01; Activity [12]: 65%; inhibition [4]: Dose-dependent effect; inhibition [9]: Dose-dependent effect; Activity [13]: 57.6%
O=C(c1ccc2ccccc2c1)c1cnc(N[C@H]2O[C@H](CO)[C@@H](O)[C@H](O)[C@@H]2O)s1 | Dose-dependent effect | 2.3 | –

Now from value to compound, other results behind:

Activity [5] | SMILES | fold change (FC) [6] | other results
Dose-dependent effect | O=C(c1cnc(N[C@H]2O[C@H](CO)[C@@H](O)[C@H](O)[C@@H]2O)s1)C(F)(F)F | 1.7 | –
Dose-dependent effect | O=C(c1cccs1)c1cnc(N[C@H]2O[C@H](CO)[C@@H](O)[C@H](O)[C@@H]2O)s1 | 0.1 | –
Dose-dependent effect | O=C(c1ccsc1)c1cnc(N[C@H]2O[C@H](CO)[C@@H](O)[C@H](O)[C@@H]2O)s1 | 0.3 | –
Dose-dependent effect | O=C(c1ccc([N+](=O)[O-])cc1)c1cnc(N[C@H]2O[C@H](CO)[C@@H](O)[C@H](O)[C@@H]2O)s1 | 0.7 | –
Dose-dependent effect | Cc1ccc(C(=O)c2cnc(N[C@H]3O[C@H](CO)[C@@H](O)[C@H](O)[C@@H]3O)s2)cc1 | 0.4 | –
Dose-dependent effect | O=C(c1ccccc1)c1cnc(N[C@H]2O[C@H](CO)[C@@H](O)[C@H](O)[C@@H]2O)s1 | 0.4 | –
Dose-dependent effect | N#Cc1ccc(C(=O)c2cnc(N[C@H]3O[C@H](CO)[C@@H](O)[C@H](O)[C@@H]3O)s2)cc1 | 0.7 | –
